What was measured:
Tubulin = Tubulin (Sus scrofa, UniProt P02554+P02550); assay: Inhibition of porcine brain tubulin polymerization measured every 60 secs for 60 mins by DAPI staining-based fluorescence assay
MCF7 [1] = assay: Cytotoxicity against human MCF7 cells assessed as cell viability after 48 hrs by MTT assay; assay type: functional, cell-based; conditions: MCF7, 48 h
Method in brief: (§1)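 Cancer cell lines treated with compound for 48 h, and viability read by MTT assay. IC50 given as mean ± SD from at least three independent experiments.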

[2] = Cytotoxicity against human Bel7402 cells assessed as cell viability after 48 hrs by MTT assay; assay type: functional, cell-based; conditions: Bel-7402, 48 h
Method in brief: as §1

HeLa = assay: Cytotoxicity against human HeLa cells assessed as cell viability after 48 hrs by MTT assay; assay type: functional, cell-based
Method in brief: as §1

A2780 [3] = assay: Cytotoxicity against human A2780 cells assessed as cell viability after 48 hrs by MTT assay; assay type: functional, cell-based; conditions: A2780, 48 h
Method in brief: as §1

A549 [4] = assay: Cytotoxicity against human A549 cells assessed as cell viability after 48 hrs by MTT assay; assay type: functional, cell-based; conditions: A549, 48 h
Method in brief: as §1

[5] = Cytotoxicity against human HCT8 cells assessed as cell viability after 48 hrs by MTT assay; assay type: functional, cell-based; conditions: HCT-8, 48 h
Method in brief: as §1

A549 [6] = assay: Antitumor activity against human A549 cells xenografted in BALB/c nude mouse assessed as tumor growth inhibition at 30 mg/kg, ip administered every other day for 1 month measured every other day post dose relative to vehicle-treated control; assay type: functional; conditions: read-out: TGI
[7] = Cytotoxicity against human HCT8/VCT cells assessed as growth inhibition after 48 hrs by MTT assay; assay type: functional, cell-based
Method in brief: (§2)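 Drug-resistant lines were tested by a 48 h MTT viability assay. IC50 was derived from dose-response curves and reported as mean ± SE of at least three independent experiments.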

[8] = Cytotoxicity against human MCF7/DX cells assessed as growth inhibition after 48 hrs by MTT assay; assay type: functional, cell-based
Method in brief: as §2

[9] = Cytotoxicity against human A549/CDDP cells assessed as growth inhibition after 48 hrs by MTT assay; assay type: functional, cell-based; conditions: A549, 48 h
Method in brief: as §2

MCF7 [10] = assay: Resistance index, ratio of IC50 for human MCF7/DX cells to IC50 for human MCF7 cells; assay type: functional
[11] = Cytotoxicity against human A2780/TAX cells assessed as growth inhibition after 48 hrs by MTT assay; assay type: functional, cell-based
Method in brief: as §2

A2780 [12] = assay: Resistance index, ratio of IC50 for human A2780/TAX cells to IC50 for human A2780 cells; assay type: functional
A549 [13] = assay: Resistance index, ratio of IC50 for human A549/CDDP cells to IC50 for human A549 cells; assay type: functional
HCT-8 = assay: Resistance index, ratio of IC50 for human HCT8/VCT cells to IC50 for human HCT8 cells; assay type: functional

Row | SMILES | IC50 (Tubulin) [µM] | IC50 (MCF7 [1]) [µM] | IC50 [2] [µM] | IC50 (HeLa) [µM] | IC50 (A2780 [3]) [µM] | IC50 (A549 [4]) [µM] | IC50 [5] [µM] | inhibition in vivo at 30 mg/kg (A549 [6]) [%] | IC50 [7] [µM] | IC50 [8] [µM] | IC50 [9] [µM] | Ratio IC50 (MCF7 [10]) | IC50 [11] [µM] | Ratio IC50 (A2780 [12]) | Ratio IC50 (A549 [13]) | Ratio IC50 (HCT-8)
1 | COc1ccc2c(/C=C(\C)C(=O)c3cc(OC)c(OC)c(OC)c3)cn(CO)c2c1 | 3.59 | 0.019 | 0.009 | 0.013 | 0.021 | 0.008 | 0.017 |  |  |  |  |  |  |  |  | 
2 | COc1cc(C(=O)/C(C)=C/c2c[nH]c3cccc(OC)c23)cc(OC)c1OC |  | > 1 | > 1 | > 1 | > 1 | > 1 | > 1 |  |  |  |  |  |  |  |  | 
3 | COc1ccc2c(/C=C/C(=O)c3cc(OC)c(OC)c(OC)c3)cn(C)c2c1 | 3.48 | 0.087 | 0.061 | 0.062 | 0.025 | 0.023 | 0.047 |  |  |  |  |  |  |  |  | 
4 | COc1cc(C(=O)/C=C/c2cccc3c2ccn3C)cc(OC)c1OC |  | 0.038 | 0.032 | 0.031 | 0.023 | 0.03 | 0.041 |  |  |  |  |  |  |  |  | 
5 | COc1ccc2c(/C=C(\C)C(=O)c3cc(OC)c(OC)c(OC)c3)cn(C)c2c1 |  | 0.042 | 0.028 | 0.031 | 0.034 | 0.041 | 0.061 |  |  |  |  |  |  |  |  | 
6 | COc1ccc2c(/C=C(\C)C(=O)c3cc(OC)c(OC)c(OC)c3)cn(CCBr)c2c1 |  | 0.389 | 0.259 | 0.146 | 0.274 | 0.126 | 0.169 |  |  |  |  |  |  |  |  | 
7 | COc1ccc2c(c1)c(/C=C/C(=O)c1ccc(OC)c3c1OC(C)(C)C=C3)cn2C |  | 0.567 | 0.389 | 0.415 | 0.497 | 0.452 | 0.675 |  |  |  |  |  |  |  |  | 
8 | COc1ccc(/C=C\c2cc(OC)c(OC)c(OC)c2)cc1OP(=O)(O)O [FOSBRETABULIN] |  |  |  |  |  |  |  | 52.2 |  |  |  |  |  |  |  | 
9 | C=Cn1cc(/C=C(\C)C(=O)c2cc(OC)c(OC)c(OC)c2)c2ccc(OC)cc21 |  | 0.064 | 0.091 | 0.067 | 0.049 | 0.089 | 0.079 |  |  |  |  |  |  |  |  | 
10 | COc1cc(C(=O)/C=C/c2cccc3[nH]ccc23)cc(OC)c1OC |  | 0.05 | 0.063 | 0.038 | 0.041 | 0.036 | 0.057 |  |  |  |  |  |  |  |  | 
11 | COc1ccc2c(/C=C/C(=O)c3ccc(OC)c4c3OC(C)(C)C=C4)cn(C)c2c1 |  | 0.045 | 0.097 | 0.093 | 0.061 | 0.058 | 0.087 |  |  |  |  |  |  |  |  | 
12 | COc1ccc(C(=O)/C=C/c2c[nH]c3cccc(OC)c23)c2c1C=CC(C)(C)O2 |  | > 1 | > 1 | > 1 | > 1 | > 1 | > 1 |  |  |  |  |  |  |  |  | 
13 | COc1ccc2c(/C=C/C(=O)c3cc(OC)c(OC)c(OC)c3)c[nH]c2c1 |  | 0.246 | 0.351 | 0.261 | 0.118 | 0.224 | 0.274 |  |  |  |  |  |  |  |  | 
14 | COc1cc(C(=O)/C=C/c2ccc3c(ccn3C)c2)cc(OC)c1OC |  | 0.061 | 0.077 | 0.057 | 0.045 | 0.053 | 0.067 |  |  |  |  |  |  |  |  | 
15 | COc1cccc2c1C(=O)c1c(O)c3c(c(O)c1C2=O)C[C@@](O)(C(=O)CO)C[C@@H]3O[C@H]1C[C@H](N)[C@H](O)[C@H](C)O1 [DOXORUBICIN] |  |  |  |  | 0.98 | 2.17 | 1.17 |  | 1.51 | 50.4 | 3.14 | 49.4 | 3.29 | 3.35 | 1.44 | 1.29
16 | COc1cc2c(c(OC)c1OC)C/C(=C\c1cccc3[nH]ccc13)C2=O |  | 0.047 | 0.035 | 0.027 | 0.035 | 0.026 | 0.038 |  |  |  |  |  |  |  |  | 

Row | SMILES | IC50 (Tubulin) [µM] | IC50 (MCF7 [1]) [µM] | IC50 [2] [µM] | IC50 (HeLa) [µM] | IC50 (A2780 [3]) [µM] | IC50 (A549 [4]) [µM] | IC50 [5] [µM] | inhibition in vivo at 30 mg/kg (A549 [6]) [%] | IC50 [7] [µM] | IC50 [8] [µM] | IC50 [9] [µM] | Ratio IC50 (MCF7 [10]) | IC50 [11] [µM] | Ratio IC50 (A2780 [12]) | Ratio IC50 (A549 [13]) | Ratio IC50 (HCT-8)
17 | COc1ccc2[nH]cc(/C=C/C(=O)c3ccc(OC)c4c3OC(C)(C)C=C4)c2c1 |  | 0.782 | 0.456 | 0.327 | 0.398 | 0.272 | 0.557 |  |  |  |  |  |  |  |  | 
18 | COc1ccc2c(c1)c(/C=C(\C)C(=O)c1cc(OC)c(OC)c(OC)c1)cn2C |  | 0.548 | 0.356 | 0.235 | 0.427 | 0.331 | 0.726 |  |  |  |  |  |  |  |  | 
19 | COc1ccc2c(/C=C/C(=O)c3ccc(OC)c4c3OC(C)(C)C=C4)c[nH]c2c1 | 4.39 | 0.056 | 0.078 | 0.049 | 0.041 | 0.055 | 0.077 |  |  |  |  |  |  |  |  | 
20 | COc1ccc2[nH]cc(/C=C/C(=O)c3cc(OC)c(OC)c(OC)c3)c2c1 |  | > 1 | > 1 | > 1 | > 1 | > 1 | > 1 |  |  |  |  |  |  |  |  | 
21 | CCCn1cc(/C=C(\C)C(=O)c2cc(OC)c(OC)c(OC)c2)c2ccc(OC)cc21 |  | 0.497 | 0.614 | 0.531 | 0.597 | 0.514 | 0.679 |  |  |  |  |  |  |  |  | 
22 | CCn1cc(/C=C(\C)C(=O)c2cc(OC)c(OC)c(OC)c2)c2ccc(OC)cc21 |  | 0.032 | 0.015 | 0.065 | 0.021 | 0.039 | 0.056 |  |  |  |  |  |  |  |  | 
23 | COc1ccc2c(/C=C(\C)C(=O)c3cc(OC)c(OC)c(OC)c3)cn(CCO)c2c1 |  | 0.014 | 0.021 | 0.035 | 0.031 | 0.025 | 0.02 |  |  |  |  |  |  |  |  | 
24 | COc1cc(C(=O)/C=C/c2ccc3[nH]ccc3c2)cc(OC)c1OC |  | 0.028 | 0.034 | 0.022 | 0.028 | 0.033 | 0.034 |  |  |  |  |  |  |  |  | 
25 | CC[C@]1(O)C[C@H]2CN(CCc3c([nH]c4ccccc34)[C@@](C(=O)OC)(c3cc4c(cc3OC)N(C=O)[C@H]3[C@@](O)(C(=O)OC)[C@H](OC(C)=O)[C@]5(CC)C=CCN6CC[C@]43[C@@H]65)C2)C1 [VINCRISTINE] |  | 0.098 |  |  | 0.026 | 0.061 | 0.35 |  | 7.86 | 1.26 | 0.561 | 12.9 | 0.168 | 6.46 | 9.2 | 22.5
26 | COc1ccc2[nH]cc(/C=C(\C)C(=O)c3cc(OC)c(OC)c(OC)c3)c2c1 | 5.06 | 0.033 | 0.096 | 0.078 | 0.032 | 0.074 | 0.048 |  |  |  |  |  |  |  |  | 
27 | COc1cc(C(=O)/C=C/c2cn(C)c3cccc(OC)c23)cc(OC)c1OC |  | > 1 | > 1 | > 1 | > 1 | > 1 | > 1 |  |  |  |  |  |  |  |  | 
28 | COc1cc(C(=O)/C(C)=C/c2cn(C)c3cccc(OC)c23)cc(OC)c1OC |  | > 1 | > 1 | > 1 | > 1 | > 1 | > 1 |  |  |  |  |  |  |  |  | 
29 | COc1ccc(C(=O)/C=C/c2cn(C)c3cccc(OC)c23)c2c1C=CC(C)(C)O2 |  | > 1 | > 1 | > 1 | > 1 | > 1 | > 1 |  |  |  |  |  |  |  |  | 
30 | COc1cc(C(=O)/C=C/c2c[nH]c3cccc(OC)c23)cc(OC)c1OC |  | > 1 | > 1 | > 1 | > 1 | > 1 | > 1 |  |  |  |  |  |  |  |  | 
31 | COc1ccc2c(c1)c(/C=C/C(=O)c1cc(OC)c(OC)c(OC)c1)cn2C |  | 0.231 | 0.256 | 0.531 | 0.283 | 0.164 | 0.315 |  |  |  |  |  |  |  |  | 
32 | CC(=O)O[C@H]1C(=O)[C@@]2(C)[C@H]([C@H](OC(=O)c3ccccc3)[C@]3(O)C[C@H](OC(=O)[C@H](O)[C@@H](NC(=O)c4ccccc4)c4ccccc4)C(C)=C1C3(C)C)[C@]1(OC(C)=O)CO[C@@H]1C[C@@H]2O [PACLITAXEL] |  |  |  |  | 0.005 |  | 0.019 |  | 0.125 | 0.135 | 0.023 |  | 5.68 |  |  | 
